# Key:
# Format in all cases: functional, cell-based
# [1] = biological target: T1, Cysteinyl leukotriene receptor 1 (Homo sapiens) (UniProt Q9Y271); assay: Antagonist activity at CysLT1 receptor (unknown origin) expressed in human dU937 cells assessed as reduction in LTD4-induced cytosolic free Ca2+ level at 1 uM after 30 mins by fluorescence assay relative to control
# T1 sequence (whole entry): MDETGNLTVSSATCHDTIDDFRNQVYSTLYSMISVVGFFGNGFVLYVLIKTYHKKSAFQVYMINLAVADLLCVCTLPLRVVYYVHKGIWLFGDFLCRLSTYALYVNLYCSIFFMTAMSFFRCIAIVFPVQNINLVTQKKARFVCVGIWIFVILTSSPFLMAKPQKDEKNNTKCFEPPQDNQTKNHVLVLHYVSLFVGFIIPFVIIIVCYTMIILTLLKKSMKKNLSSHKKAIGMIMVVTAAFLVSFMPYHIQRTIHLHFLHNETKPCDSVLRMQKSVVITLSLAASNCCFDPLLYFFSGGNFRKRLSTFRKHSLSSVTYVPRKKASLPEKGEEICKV
# [2] = biological target: T2, Cysteinyl leukotriene receptor 2 (Homo sapiens) (UniProt Q9NS75); assay: Antagonist activity at human recombinant CysLT2 receptor expressed in human HEK293 cells assessed as reduction in LTD4-induced cytosolic free Ca2+ level at 1 uM after 30 mins by fluorescence assay relative to control
# T2 sequence (whole entry): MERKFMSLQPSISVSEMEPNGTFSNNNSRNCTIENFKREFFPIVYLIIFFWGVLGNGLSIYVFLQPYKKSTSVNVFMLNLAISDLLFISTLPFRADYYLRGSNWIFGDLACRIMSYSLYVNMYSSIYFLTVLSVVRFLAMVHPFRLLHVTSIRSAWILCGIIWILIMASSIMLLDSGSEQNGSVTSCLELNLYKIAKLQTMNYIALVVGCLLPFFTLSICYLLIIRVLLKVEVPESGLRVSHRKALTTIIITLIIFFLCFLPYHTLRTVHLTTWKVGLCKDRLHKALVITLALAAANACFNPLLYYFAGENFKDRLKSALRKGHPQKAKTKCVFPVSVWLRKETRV
# How it was run: (§1)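 HEK293 cells stably transfected with pcDNA3.1(+)-hCysLT2 were grown at 37 °C in 5% CO2 and plated. After 24 h they were preincubated for 30 min in BSS with or without test compound. Cells were then stimulated with LTD4, with ATP as a positive stimulus. The response was taken as peak minus basal and expressed as % of BSS-only control.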
# [3] = biological target: T2, Cysteinyl leukotriene receptor 2 (Homo sapiens); assay: (§2) Antagonist activity at human recombinant CysLT2 receptor expressed in human HEK293 cells assessed as reduction in LTD4-induced cytosolic free Ca2+ level after 30 mins by fluorescence assay relative to control
# How it was run: as §1, with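 “stimulus. [Ca2+]i fluorescence was read at 37 °C (ex 485/em 525 nm).” for “stimulus.”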
# [4] = biological target: T3, Cysteinyl leukotriene receptor 2 (Homo sapiens, UniProt Q9NS75); assay: as §2
# T3 sequence (Q9NS75 whole entry): T2 sequence (whole entry)
# How it was run: as §1, with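 “stimulus. [Ca2+]i fluorescence was read at 37 °C (ex 485/em 525 nm).” for “stimulus.”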
SMILES,inhibition [1] [%],inhibition [2] [%],Activity [3],Imax [3] [%],IC50 [4] [µM]
CCCCCCCCOc1ccc(/C=C/C(=O)c2ccc(C(=O)O)cc2OCC(=O)O)cc1,8.6,–,–,–,–
O=C(O)COc1ccc(C(=O)O)cc1C(=O)/C=C/c1ccc(OCCCCOc2ccc(Cl)cc2)cc1,7,44,Dose-dependent effect,72.8,7.5
CCCCCCCCCCCCOc1cccc(/C=C/C(=O)c2cc(C(=O)O)ccc2OCC(=O)O)c1,4.8,70.5,Dose-dependent effect,80.5,0.25
N#CCOc1cc(C(=O)O)ccc1C(=O)/C=C/c1ccc(OCCCCOc2ccc(Cl)cc2)cc1,–,10.4,–,–,–

# The next lines start with the values.
inhibition [1] [%],inhibition [2] [%],Activity [3],Imax [3] [%],IC50 [4] [µM],SMILES
35.7,–,–,–,–,CCCCCCCCCCCCOc1ccc(/C=C/C(=O)c2cc(C(=O)O)ccc2OCC(=O)O)cc1
10.6,–,–,–,–,CCCCCCCCCCCCOc1ccc(/C=C/C(=O)c2ccc(C(=O)O)cc2OCC(=O)O)cc1
